Results on 3 compounds are retold here after ChEMBL document CHEMBL1121732, “Synthesis and pharmacological activity of thiohexital enantiomers” (J Med Chem, 1981).

Data set [1] deals with Mus musculus. Put plainly: Evaluation for the onset of action of intraperitoneal administration of dose. It counts as functional.
Data set [2] can be described thus: Potency ratio of slower rate (LD50) to that of faster rate (LD50). Format: functional. In short, it runs like this: (§1)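 Racemate given iv via caudal vein at 20 mL/kg, either fast (about 0.5 s) or slower (about 3.0 s) injection. […] Slow-rate value compared with fast-rate value.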
Data set [3] deals with Mus musculus. Nature of the data set: (§2) The median anesthetic dose evaluated after intraperitoneal administration in barbiturates. It counts as functional. In short, it runs like this: (§3)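 Male CF-1 mice (29.5 ± 2.5 g). Drug dissolved in 0.1 M aqueous NaOH (monosodium salt), diluted with saline, dosed at 20 mL/kg ip or iv via caudal vein; weights as free acid. Anesthesia = loss of righting reflex (no recovery from back within 1 min). AD50 with 95% confidence limits by Litchfield-Wilcoxon; ≥4 doses giving 10-90% response, 10 mice per dose.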

Data set [4] concerns Mus musculus. Nature of the data set: (§4) Evaluation after intravenous injection at faster rate (0.5 s). Format: functional. In short, it runs like this: as §3
The test system of data set [5] is Mus musculus. Nature of the data set: Evaluation for duration of recovery tremors after administration of dose. It counts as functional. In short, it runs like this: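 Groups of 40 male CF-1 mice, each given its compound's AD50 dose ip. Recovery tremors recorded for incidence, duration in minutes and graded severity.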
For data set [6], the system named is Mus musculus. Put plainly: The median anesthetic dose evaluated after intravenous administration in barbiturates. It counts as functional. In short, it runs like this:
as §3

In data set [7] the test system is Mus musculus. Put plainly: Evaluation for the duration of action of intraperitoneal administration of dose. Format: functional.
Data set [8] can be described thus: Potency ratio of slower rate (AD50) to that of faster rate (AD50). Format: functional. Summed up: as §1
Data set [9] is described as follows: Ratio of LD50 to AD50 after intravenous administration. Format: ADME. Summed up:
(§5)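 Therapeutic index, LD50/AD50. Both values from Litchfield-Wilcoxon curves in male CF-1 mice, 10 per dose, ≥4 doses. […] Dosing ip or iv (caudal vein), 20 mL/kg saline vehicle after 0.1 M NaOH.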

Data set [10] is described as follows: The median lethal dose evaluated after intravenous administration in barbiturates. Format: ADME. In short, it runs like this:
(§6)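 Male CF-1 mice (29.5 ± 2.5 g). Drug dissolved in 0.1 M aqueous NaOH, diluted with saline, 20 mL/kg ip or iv (caudal vein); doses as free acid. Lethality scored over 24 h. LD50 with 95% confidence limits by Litchfield-Wilcoxon from ≥4 doses giving 10-90% response, 10 mice per dose.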

Data set [11] is described as follows: as §4. It counts as ADME, organism-based. Conditions: mouse, in vivo.
The nature of data set [12]: Ratio of LD50 to AD50 after intraperitoneal administration. The note with it: ip; read-out: Therapeutic index. It counts as ADME. Summed up: as §5
A short description of data set [13]: Potency ratio of compound was measured after intravenous administration. Format: functional. In short, it runs like this:
(§7)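 Potency relative to the racemate, the standard, from Litchfield-Wilcoxon dose-response curves (≥4 doses, 10 male CF-1 mice each) for loss of righting reflex. Dosing ip or iv (caudal vein) at 20 mL/kg in saline after dissolving in 0.1 M NaOH.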

The nature of data set [14]: as §2. It counts as functional. Conditions: ip. Summed up:
as §3

The nature of data set [15]: Potency ratio of compound to that of racemate was measured after intraperitoneal administration. Format: functional. In short, it runs like this:
as §7

The nature of data set [16]: The median lethal dose evaluated after intraperitoneal administration in barbiturates. Format: ADME. Conditions: ip. Summed up: as §6
Data set [17] in a line: Potency ratio of compound to that of racemate was measured after intravenous administration; More potent. It counts as functional. Summed up: as §7
Data set [18] can be described thus: Potency ratio of compound was measured after intraperitoneal administration; More potent. It counts as functional. In short, it runs like this:
as §7

Structures are written as SMILES. Where “and” joins values, the source holds several entries; their conditions need not be identical. Identical values can stand only once.

As a reminder, the LD50 is the dose at which mortality reaches 50%. Read a low LD50 as greater toxicity.

The compound `C=CCC1(C(C)C#CCC)C(=O)NC(=S)NC1=O` (racemic) [RAC THIOHEXITAL] had an Onset of action in the data set on Mus musculus [1] of 3.69 min. Moreover, the Potency ratio was determined as 1.7 in [2] and 2.15 in data set [8]. Besides, the results for the AD50 in the data set with Mus musculus [3], with Mus musculus [4] and with Mus musculus [6] were 25.8 mg/kg, 9.2 mg/kg and 19.8 mg/kg, respectively. Also, the values for the Duration in the data set on Mus musculus [5] and in the data set on Mus musculus [7] were 5.8 min and 12.36 min, respectively. The Therapeutic index in data set [9] is on record as 3.4. Also, the selectivity ratio in [9] (read-out: Therapeutic index) worked out at 2.7; in data set [12], 2.5. Moreover, the LD50 in [10] amounted to 53.5 mg/kg; in [11], 31.5 mg/kg.

On to `C=CCC1([C@H](C)C#CCC)C(=O)NC(=S)NC1=O`, for which the Potency ratio is 1.22 in data set [13]; 1.06 and 1.04 in data set [15]. Also, in data set [14], the LD50 was 66.1 mg/kg. In addition, the AD50 in the data set on Mus musculus [3] amounted to 27.3 mg/kg; in the data set on Mus musculus [6] it was 24.1 mg/kg. Also, the Duration with Mus musculus [5] was found to be 6.2 min. In addition, the selectivity ratio in data set [12] worked out at 2.4.

On to `C=CCC1([C@@H](C)C#CCC)C(=O)NC(=S)NC1=O`, for which the Onset of action in the data set with Mus musculus [1] stood at 3.49 min. The compound further yielded an LD50 in [16] of 59.8 mg/kg. Further, the AD50 with Mus musculus [3] stood at 18.8 mg/kg; with Mus musculus [6] it was 12.3 mg/kg. The values for the Potency ratio in data set [15], in data set [17] and in [18] were 1.06, 1.61 and 1.37, respectively. Besides, the Duration with Mus musculus [5] is listed as 5.4 min; in the data set with Mus musculus [7] it was 12.15 min. Moreover, in [12], the selectivity ratio stood at 3.2.
